The source of these data is the array DNA melting data of Ke et al. (doi:10.1101/2024.01.08.574731).

Data set [1] in a line: folding enthalpy; higher = less favourable; fluorescence melt of hairpins on a sequencing array, two-state fit. The settings on record: sodium 0.088 M. The method, boiled down: (§1)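 Hairpins were imaged by Cy3 fluorescence on a sequenced MiSeq flow cell with annealed Cy3 and quencher oligos, in 50 mM Na-HEPES pH 8.0, 25 mM NaCl, in 2.5 °C steps up to 60 °C. Bootstrapped two-state fits of normalised signals gave melting temperature and folding enthalpy. Four replicates were combined by inverse variance, and fitted temperatures were raised by 9.35 °C to match UV melts.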

A short description of data set [2]: melting temperature; fluorescence melt of hairpins on a sequencing array, two-state fit, raised by 9.35 °C to match UV melts. The settings on record: sodium 0.088 M. Put shortly: as §1

Consider GATCCTGTTAAGGATC ((((((....)))))), for which, in data set [1], the folding enthalpy is -48.7 kcal/mol. Besides, the Tm in data set [2] stood at 65.7 °C.
On the same counts, the results for GATCCTTAAAAGGATC ((((((....)))))) are -41.7 kcal/mol and 49.7 °C.
On the same counts, the results for GATCCTTAATAGGATC ((((((....)))))) are -39.1 kcal/mol and 50.1 °C.
For the sequence GATCCTTACAGGATC ((((((...)))))), in data set [1], the folding enthalpy is -34.2 kcal/mol. For the same sequence, in data set [2], the Tm worked out at 56 °C.
Turning to GATCCTTATGAGGATC ((((((....)))))), in data set [1], the folding enthalpy is -37.1 kcal/mol. Further, the Tm in data set [2] was determined as 53.3 °C.
Take GATCCTTCAAGGATC ((((((...)))))): the folding enthalpy in data set [1] is -36.9 kcal/mol. Besides, the Tm in data set [2] was found to be 54.7 °C.
On the same counts, the results for GATCCTTCATAGGATC ((((((....)))))) are -39.5 kcal/mol and 52.4 °C.
For GATCCTTCGAAGGATC ((((((....)))))) the same measures were -49.6 kcal/mol and 54.1 °C.
On the same counts, the results for GATCCTTCGAGGATC ((((((...)))))) are -28.7 kcal/mol and 54.4 °C.
With GATCCTTCTGAGGATC ((((((....)))))), the folding enthalpy in data set [1] was -38.4 kcal/mol. The Tm in data set [2] was found to be 53.7 °C.
For GATCCTTGGAGGATC ((((((...)))))) the same measures were -42 kcal/mol and 50.4 °C.
On the same counts, the results for GATCCTTTAAAGGATC ((((((....)))))) are -40.9 kcal/mol and 53.4 °C.
For GATCCTTTGAAGGATC ((((((....)))))) the same measures were -36 kcal/mol and 52.4 °C.
For GATCCTTTTTAGGATC ((((((....)))))), in data set [1], the folding enthalpy was -34.7 kcal/mol. Moreover, in data set [2], the Tm stood at 53.9 °C.
On the same counts, the results for GATCGAAAGCTCGATC ((((((....)))))) are -29.6 kcal/mol and 48.7 °C.
On the same counts, the results for GATCGAAAGTCGATC ((((((...)))))) are -30.5 kcal/mol and 48.8 °C.
For GATCGAACAGTCGATC ((((((....)))))) the same measures were -31.4 kcal/mol and 47.7 °C.
Take GATCGAACATCGATC ((((((...)))))): the folding enthalpy in data set [1] was -37.3 kcal/mol. Also, in data set [2], the Tm came out at 49 °C.
As for GATCGAACCTCGATC ((((((...)))))), in data set [1], the folding enthalpy is -34.4 kcal/mol. Moreover, the Tm in data set [2] amounted to 50.7 °C.
On the same counts, the results for GATCGAAGAATCGATC ((((((....)))))) are -28.4 kcal/mol and 47.1 °C.
On the same counts, the results for GATCGAAGAGTCGATC ((((((....)))))) are -31.6 kcal/mol and 47.5 °C.
In the case of GATCGAAGCGTCGATC ((((((....)))))), the folding enthalpy in data set [1] is -39.9 kcal/mol. In addition, in data set [2], the Tm is 51.1 °C.
On the same counts, the results for GATCGAAGGTCGATC ((((((...)))))) are -25.6 kcal/mol and 50.9 °C.
On the same counts, the results for GATCGAAGTGTCGATC ((((((....)))))) are -42.2 kcal/mol and 51.2 °C.
For GATCGAATATCGATC ((((((...)))))) the same measures were -33.4 kcal/mol and 50.4 °C.
Regarding GATCGAATCGTCGATC ((((((....)))))), the folding enthalpy in data set [1] is -32.1 kcal/mol. Further, the Tm in data set [2] was 51.4 °C.
For GATCGAATCTTCGATC ((((((....)))))) the same measures were -42.4 kcal/mol and 54.2 °C.
For GATCGAATTTCGATC ((((((...)))))) the same measures were -46.1 kcal/mol and 51.5 °C.
On the same counts, the results for GATCGACCAATCGATC ((((((....)))))) are -34.2 kcal/mol and 49 °C.
On to GATCGACCACTCGATC ((((((....)))))), for which, in data set [1], the folding enthalpy is -38.1 kcal/mol. In data set [2], the Tm turned out to be 50.5 °C.
For GATCGACCAGTCGATC ((((((....)))))) the same measures were -43.9 kcal/mol and 57.4 °C.
In the case of GATCGACCTATCGATC ((((((....)))))), the folding enthalpy in data set [1] is -38.9 kcal/mol. The Tm in data set [2] came out at 51 °C.
In the case of GATCGACGATCGATC ((((((...)))))), the folding enthalpy in data set [1] was -20.6 kcal/mol. For the same sequence, in data set [2], the Tm worked out at 49.2 °C.
On the same counts, the results for GATCGACGGCTCGATC ((((((....)))))) are -42.7 kcal/mol and 50.5 °C.
Turning to GATCGACGGGTCGATC ((((((....)))))), the folding enthalpy in data set [1] is -46 kcal/mol. Further, the Tm in data set [2] came to 63.3 °C.
In the case of GATCGACTACTCGATC ((((((....)))))), the folding enthalpy in data set [1] was -36.5 kcal/mol. In data set [2], the Tm was determined as 50.7 °C.
For GATCGAGAATTCGATC ((((((....)))))) the same measures were -39.7 kcal/mol and 57.4 °C.
On the same counts, the results for GATCGAGATTCGATC ((((((...)))))) are -41.4 kcal/mol and 50.4 °C.
